# ChEMBL document CHEMBL3244382, “Structural requirements for antileukemic activity among the naturally occurring and semisynthetic maytansinoids” (J Med Chem, 1978)
# The source made the active and inactive calls.
# Columns and labels:
# [1] = system: Mus musculus; experiment: Toxicity in PS mouse allografted with mouse P388 cells assessed as change in body weight at 50 ug/kg relative to control; type: organism-based; conditions: in vivo, 0.05 mg/kg
# Procedure, shortened: (§1)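 P388 (PS) leukemia in mice, 6 mice per dose group. Weight change is the difference in grams between treated and control animals. Survivors are recorded on toxicity day, normally 4 days after the first injection.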
# [2] = system: Mus musculus; experiment: Toxicity in PS mouse allografted with mouse P388 cells assessed as change in body weight at 200 ug/kg relative to control; type: organism-based; conditions: in vivo, 0.2 mg/kg; procedure, shortened: as §1
# [3] = system: P388; experiment: Antitumor activity against mouse P388 cells allografted in PS mouse assessed as median survival time at 100 ug/kg relative to control; type: functional
# Procedure, shortened: (§2)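 P388 leukemia (PS) in mice, six mice started per dose group. Read-out is T/C: median survival time of the treated group divided by that of the untreated control group, expressed as a percent. The NIH protocol counts a compound as active when T/C > 125%.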
# [4] = system: Mus musculus; experiment: Toxicity in PS mouse allografted with mouse P388 cells assessed as survival at 3.1 ug/kg after 4 days; type: organism-based; conditions: in vivo, 0.0031 mg/kg, 96 h
# Procedure, shortened: (§3)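 PS (P388) leukemic mice, six started per dose group. Toxicity scored as survivors on the toxicity day over the number of mice started. The toxicity day is normally 4 days after the first injection.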
# [5] = system: KB; experiment: Cytotoxicity against human KB cells; type: functional; conditions: read-out: ED50 (the source's name)
# [6] = system: Mus musculus; experiment: Toxicity in PS mouse allografted with mouse P388 cells assessed as survival at 12.5 ug/kg after 4 days; type: organism-based; conditions: in vivo, 0.0125 mg/kg, 96 h; procedure, shortened: as §3
# [7] = system: Mus musculus; experiment: Toxicity in PS mouse allografted with mouse P388 cells assessed as change in body weight at 1.6 ug/kg relative to control; type: organism-based; conditions: in vivo, 0.0016 mg/kg; procedure, shortened: as §1
# [8] = system: P388; experiment: Antitumor activity against mouse P388 cells allografted in PS mouse assessed as median survival time at 50 ug/kg relative to control; type: functional; procedure, shortened: as §2
# [9] = system: P388; experiment: Antitumor activity against mouse P388 cells allografted in PS mouse assessed as median survival time at 1.6 ug/kg relative to control; type: functional; procedure, shortened: as §2
# [10] = system: Mus musculus; experiment: Toxicity in PS mouse allografted with mouse P388 cells assessed as change in body weight at 3.1 ug/kg relative to control; type: organism-based; conditions: in vivo, 0.0031 mg/kg; procedure, shortened: as §1
# [11] = system: P388; experiment: Antitumor activity against mouse P388 cells allografted in PS mouse assessed as median survival time at 3.1 ug/kg relative to control; type: functional; procedure, shortened: as §2
# [12] = system: Mus musculus; experiment: Toxicity in PS mouse allografted with mouse P388 cells assessed as change in body weight at 25 ug/kg relative to control; type: organism-based; conditions: in vivo, 0.025 mg/kg; procedure, shortened: as §1
# [13] = target: Tubulin (Homo sapiens) (UniProt P68371+Q9H4B7+P0DPH7+P68366+Q13509+Q71U36+P04350+Q3ZCM7+P07437+P68363+Q9BQE3+Q6PEY2+Q13885+Q9BVA1+Q9BUF5); experiment: Inhibition of brain tubulin polymerization (unknown origin) at 37 degC by spectrophotometry
# [14] = system: P388; experiment: Antitumor activity against mouse P388 cells allografted in PS mouse assessed as median survival time at 12.5 ug/kg relative to control; type: functional; procedure, shortened: as §2
# [15] = system: Mus musculus; experiment: Toxicity in PS mouse allografted with mouse P388 cells assessed as survival at 100 ug/kg after 4 days; type: organism-based; conditions: in vivo, 0.1 mg/kg, 96 h; procedure, shortened: as §3
# [16] = system: Mus musculus; experiment: Toxicity in PS mouse allografted with mouse P388 cells assessed as survival at 6.2 ug/kg after 4 days; type: organism-based; conditions: in vivo, 0.0062 mg/kg, 96 h; procedure, shortened: as §3
# [17] = system: Mus musculus; experiment: Toxicity in PS mouse allografted with mouse P388 cells assessed as survival at 200 ug/kg after 4 days; type: organism-based; conditions: in vivo, 0.2 mg/kg, 96 h; procedure, shortened: as §3
# [18] = system: Mus musculus; experiment: Toxicity in PS mouse allografted with mouse P388 cells assessed as change in body weight at 12.5 ug/kg relative to control; type: organism-based; conditions: in vivo, 0.0125 mg/kg; procedure, shortened: as §1
# [19] = system: P388; experiment: Antitumor activity against mouse P388 cells allografted in PS mouse assessed as median survival time at 25 ug/kg relative to control; type: functional; procedure, shortened: as §2
# [20] = system: Mus musculus; experiment: Toxicity in PS mouse allografted with mouse P388 cells assessed as change in body weight at 6.2 ug/kg relative to control; type: organism-based; conditions: in vivo, 0.0062 mg/kg; procedure, shortened: as §1
# [21] = system: P388; experiment: Antitumor activity against mouse P388 cells allografted in PS mouse assessed as median survival time at 6.2 ug/kg relative to control; type: functional; procedure, shortened: as §2
# [22] = system: P388; experiment: Antitumor activity against mouse P388 cells allografted in PS mouse assessed as median survival time at 200 ug/kg relative to control; type: functional; procedure, shortened: as §2
# [23] = system: Paracentrotus lividus; experiment: Antimitotic activity against sea urchin eggs assessed as drug level causing inhibition of mitosis; type: functional; conditions: Egg
# [24] = system: Mus musculus; experiment: Toxicity in PS mouse allografted with mouse P388 cells assessed as survival at 25 ug/kg after 4 days; type: organism-based; conditions: in vivo, 0.025 mg/kg, 96 h; procedure, shortened: as §3
# [25] = system: Mus musculus; experiment: Toxicity in PS mouse allografted with mouse P388 cells assessed as survival at 50 ug/kg after 4 days; type: organism-based; conditions: in vivo, 0.05 mg/kg, 96 h; procedure, shortened: as §3
# [26] = system: Mus musculus; experiment: Toxicity in PS mouse allografted with mouse P388 cells assessed as change in body weight at 100 ug/kg relative to control; type: organism-based; conditions: in vivo, 0.1 mg/kg; procedure, shortened: as §1
# [27] = system: Mus musculus; experiment: Toxicity in PS mouse allografted with mouse P388 cells assessed as survival at 1.6 ug/kg after 4 days; type: organism-based; conditions: in vivo, 0.0016 mg/kg, 96 h; procedure, shortened: as §3
# [28] = system: P388; experiment: Antitumor activity against mouse P388 cells allografted in PS mouse assessed as median survival time at 400 ug/kg relative to control; type: functional; procedure, shortened: as §2
# [29] = system: Mus musculus; experiment: Toxicity in PS mouse allografted with mouse P388 cells assessed as survival at 400 ug/kg after 4 days; type: organism-based; conditions: in vivo, 0.4 mg/kg, 96 h; procedure, shortened: as §3
# [30] = system: Mus musculus; experiment: Toxicity in PS mouse allografted with mouse P388 cells assessed as change in body weight at 400 ug/kg relative to control; type: organism-based; conditions: in vivo, 0.4 mg/kg; procedure, shortened: as §1
# [31] = system: Mus musculus; experiment: Toxicity in PS mouse allografted with mouse P388 cells assessed as change in body weight at 0.8 ug/kg relative to control; type: organism-based; conditions: in vivo, 0.0008 mg/kg
# Procedure, shortened: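 PS (P388 leukemia) mice, six per dose group. Toxicity read as the difference in grams between the weights of treated and control animals.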
# [32] = system: P388; experiment: Antitumor activity against mouse P388 cells allografted in PS mouse assessed as median survival time at 0.8 ug/kg relative to control; type: functional; procedure, shortened: as §2
# [33] = system: Mus musculus; experiment: Toxicity in PS mouse allografted with mouse P388 cells assessed as survival at 0.8 ug/kg after 4 days; type: organism-based; conditions: in vivo, 0.0008 mg/kg, 96 h; procedure, shortened: as §3
SMILES,Activity [1],Activity [2],T/C [3],Activity [4],EC50 [5],Activity [6],Activity [7],T/C [8],T/C [9],Activity [10],T/C [11],Activity [12],inhibition [13],T/C [14],Activity [15],Activity [17],T/C [22],Activity [23],Activity [25],Activity [26],further results
COc1cc2cc(c1Cl)NC(=O)/C=C/C(C)=C/[C@H](C)[C@@H]1C[C@@](O)(NC(=O)O1)[C@H](OC)/C=C/C=C(\C)C2,1.8 g,1.2 g,120%,Non-toxic,2 ng/mL,Non-toxic,1 g,120%,104%,1.4 g,95%,-0.8 g,Active,<80%,Non-toxic,Non-toxic,104%,1 ×10⁻⁸ mol/L,Non-toxic,0.8 g,Activity [16]: Non-toxic; Activity [18]: 0.7 g; T/C [19]: 108%; Activity [20]: 0.7 g; T/C [21]: 87%; Activity [24]: Non-toxic; Activity [27]: Non-toxic
COc1cc2cc(c1Cl)N(C)C(=O)C[C@H](OC(=O)[C@H](C)N(C)C(C)=O)[C@]1(C)O[C@H]1[C@H](C)[C@@H]1C[C@@](OC)(NC(=O)O1)[C@H](OC)/C=C/C=C(\C)C2,-2.3 g,-0.7 g,104%,,0.19 ng/mL,,,101%,,,,,Active,,Non-toxic,Non-toxic,93%,1 ×10⁻⁸ mol/L,Non-toxic,-0.9 g,T/C [28]: 139%; Activity [29]: Non-toxic; Activity [30]: -0.9 g
CCC(=O)O[C@H]1CC(=O)N(C)c2cc(cc(OC)c2Cl)C/C(C)=C/C=C/[C@@H](OC)[C@@]2(O)C[C@H](OC(=O)N2)[C@@H](C)[C@@H]2O[C@@]12C,-0.9 g,-3.5 g,<80%,Non-toxic,0.21 ng/mL,Non-toxic,-0.8 g,198%,129%,1.3 g,131%,-0.5 g,Active,163%,Toxic,Toxic,<80%,1 nM,Non-toxic,-2 g,Activity [31]: -0.5 g; T/C [32]: 110%; Activity [33]: Non-toxic; Activity [16]: Non-toxic; Activity [18]: -0.3 g; T/C [19]: 153%; Activity [20]: -1 g; T/C [21]: 140%; Activity [24]: Non-toxic; Activity [27]: Non-toxic
